Data: publication PMC4431436 (Oncology Reports, 2015)
Entries after “also recorded” stand apart in the source; their conditions may differ. Where two headings read alike, the source gives them in different places.

Assays:
murine B16F10 melanoma = assay: lung metastasis in the murine B16F10 melanoma prevention model; format: in vivo, B6D2F1 hybrid female mice; conditions: for total tumor colony number on lung surface: Veh 90±5, mean ± SEM
Procedure, shortened: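 6-week-old B6D2F1 females got 1.5×10⁵ B16F10 cells (cultured in DMEM/10% FBS) by i.v. tail vein. Necropsy ~2 weeks. Surface colonies counted across five lung regions; formalin-fixed frontal H&E sections for tumor area. Mean ± SEM; ANOVA/Tukey or t-test; Fisher's PLSD for area.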

[1] = molecular target: purified human αvβ3 integrin (Homo sapiens, UniProt P05106+P06756); assay: 3H-MK-0429 binding assay with purified receptor
[2] = molecular target: purified murine αvβ3 integrin (Mus musculus, UniProt O54890+P43406); assay: 3H-MK-0429 binding assay with purified receptor
[3] = molecular target: T1, purified rat αvβ3 integrin (Rattus norvegicus, UniProt F1LZX9+Q8R2H2); assay: 3H-MK-0429 binding assay with purified receptor
T1 sequence (F1LZX9 31-1043): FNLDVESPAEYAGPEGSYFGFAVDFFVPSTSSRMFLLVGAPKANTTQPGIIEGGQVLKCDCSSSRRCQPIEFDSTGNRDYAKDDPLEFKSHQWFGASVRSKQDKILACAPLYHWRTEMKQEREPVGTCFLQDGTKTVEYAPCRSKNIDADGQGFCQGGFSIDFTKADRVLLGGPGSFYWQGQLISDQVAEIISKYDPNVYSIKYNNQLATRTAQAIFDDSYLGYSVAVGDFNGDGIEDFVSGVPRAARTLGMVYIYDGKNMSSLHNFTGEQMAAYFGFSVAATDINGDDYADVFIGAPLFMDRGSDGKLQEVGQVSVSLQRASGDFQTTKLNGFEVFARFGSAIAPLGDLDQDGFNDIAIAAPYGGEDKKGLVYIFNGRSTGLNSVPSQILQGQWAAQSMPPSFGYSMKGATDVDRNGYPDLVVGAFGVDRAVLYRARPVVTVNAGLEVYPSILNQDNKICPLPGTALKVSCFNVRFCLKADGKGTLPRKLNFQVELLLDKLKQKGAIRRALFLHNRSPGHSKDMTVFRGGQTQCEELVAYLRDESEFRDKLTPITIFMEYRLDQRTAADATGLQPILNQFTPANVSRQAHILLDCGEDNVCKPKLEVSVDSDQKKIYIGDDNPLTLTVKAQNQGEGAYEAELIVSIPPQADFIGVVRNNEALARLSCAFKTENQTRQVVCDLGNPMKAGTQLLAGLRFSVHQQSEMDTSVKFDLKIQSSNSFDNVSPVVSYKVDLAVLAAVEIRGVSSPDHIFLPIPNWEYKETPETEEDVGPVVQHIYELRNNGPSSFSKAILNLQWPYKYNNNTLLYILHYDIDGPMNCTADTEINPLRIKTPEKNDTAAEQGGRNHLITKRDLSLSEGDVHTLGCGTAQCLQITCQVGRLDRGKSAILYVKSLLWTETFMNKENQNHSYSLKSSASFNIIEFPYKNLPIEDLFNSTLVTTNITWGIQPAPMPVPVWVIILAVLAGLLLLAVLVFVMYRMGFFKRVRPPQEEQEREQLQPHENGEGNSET
T1 sequence (Q8R2H2 26-787): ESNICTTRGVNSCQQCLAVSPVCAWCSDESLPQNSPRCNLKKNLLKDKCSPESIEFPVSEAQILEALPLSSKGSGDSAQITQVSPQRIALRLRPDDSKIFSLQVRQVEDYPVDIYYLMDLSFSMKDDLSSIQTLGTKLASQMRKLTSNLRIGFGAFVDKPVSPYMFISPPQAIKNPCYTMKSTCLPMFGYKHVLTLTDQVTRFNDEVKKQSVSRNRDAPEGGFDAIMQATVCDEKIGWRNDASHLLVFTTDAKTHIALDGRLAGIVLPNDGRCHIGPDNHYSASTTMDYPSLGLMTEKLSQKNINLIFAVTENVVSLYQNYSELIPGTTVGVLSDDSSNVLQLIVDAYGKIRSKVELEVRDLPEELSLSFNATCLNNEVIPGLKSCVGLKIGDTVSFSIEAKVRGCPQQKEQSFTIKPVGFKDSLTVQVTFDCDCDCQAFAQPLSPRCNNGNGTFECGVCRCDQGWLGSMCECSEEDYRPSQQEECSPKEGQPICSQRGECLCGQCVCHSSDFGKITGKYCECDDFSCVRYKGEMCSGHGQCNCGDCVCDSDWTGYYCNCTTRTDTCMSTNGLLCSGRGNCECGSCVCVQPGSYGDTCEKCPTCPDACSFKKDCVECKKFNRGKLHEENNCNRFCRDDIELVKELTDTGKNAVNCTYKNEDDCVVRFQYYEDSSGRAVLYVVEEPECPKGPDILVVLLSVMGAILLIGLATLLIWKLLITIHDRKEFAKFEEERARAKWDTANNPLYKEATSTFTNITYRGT

human integrin αvβ3 = human integrin αvβ3 (Homo sapiens, UniProt P05106+P06756); assay: cell adhesion assay, HeK293-αvβ3 cells to vitronectin; format: cell-based
Procedure, shortened: (§1)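 Stably transfected HEK293 cells overexpressing a human integrin, 25×10³ cells/well, attached for 2 h at 37°C in a humidified incubator, with or without increasing concentrations of test compound. Wells were coated with vitronectin (αvβ3, αvβ5), fibrinogen (αIIbβ3) or fibronectin (α5β1). Non-attached cells were washed off. Attached cells were quantified by colorimetric hexosaminidase activity against a per-line standard curve; mean of triplicates.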

human integrin αvβ5 = assay: cell adhesion assay, HeK293 overexpressing αvβ5 to vitronectin; format: cell-based; conditions: relative to αvβ3-mediated adhesion
Procedure, shortened: as §1

human integrin αIIbβ3 = assay: cell adhesion assay, HeK293 overexpressing αIIbβ3 to fibrinogen; format: cell-based; conditions: relative to αvβ3-mediated adhesion
Procedure, shortened: as §1

human integrin α5β1 = assay: cell adhesion assay, HeK293 overexpressing α5β1 to fibronectin; format: cell-based; conditions: relative to αvβ3-mediated adhesion
Procedure, shortened: as §1

[4] = body weight of mice injected with B16F10 melanoma; format: in vivo, B6D2F1 hybrid female mice; conditions: 100 and 300 mg/kg, p.o., b.i.d., over the study duration
[5] = tested on: B16F10-luc melanoma cells; assay: bioluminescent imaging of de novo lung metastasis, B16F10-luc melanoma model; format: in vivo, (nu/nu) female mice
Procedure, shortened: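 8-week-old nu/nu females got 2.5×10⁵ G418-selected luciferase-expressing B16F10 cells i.v. From day 1, saline or test compound 300 mg/kg p.o. b.i.d. for two weeks; n=10/group. Imaged on days 0, 3, 8, 11 and 15 under 2.5% isoflurane after D-luciferin 90 mg/kg i.p. Total flux (photons/s) taken in head, lung and abdomen ROIs, dorsal and ventral. Then ex vivo lung imaging and surface colony counts. Mean ± SEM.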

[6] = tested on: osteoclastic bone resorption; conditions: read-out: IC50, inhibition of osteoclastic bone resorption; in vitro; cited from earlier work
[7] = ovariectomized rats; cited from earlier work
[8] = ovariectomized monkeys; cited from earlier work
[9] = cited from earlier work
[10] = cited from earlier work; remark: listed apart in the source
[11] = approximately; cited from earlier work
metastatic melanoma [12] = conditions: intravenously twice weekly; stage IV or unresectable stage III; cited from earlier work
metastatic melanoma [13] = conditions: 8 mg/kg once weekly, i.v.; stage IV metastatic melanoma; cited from earlier work
[14] = 300 mg/kg, p.o., b.i.d., day 11

human integrin αvβ3, sequence (P06756 891-1048): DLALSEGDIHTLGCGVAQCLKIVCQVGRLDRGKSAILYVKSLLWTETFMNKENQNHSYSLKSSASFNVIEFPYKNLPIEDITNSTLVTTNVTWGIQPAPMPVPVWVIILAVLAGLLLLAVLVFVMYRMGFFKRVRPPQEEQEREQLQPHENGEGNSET
human integrin αvβ3, sequence (P05106 27-788): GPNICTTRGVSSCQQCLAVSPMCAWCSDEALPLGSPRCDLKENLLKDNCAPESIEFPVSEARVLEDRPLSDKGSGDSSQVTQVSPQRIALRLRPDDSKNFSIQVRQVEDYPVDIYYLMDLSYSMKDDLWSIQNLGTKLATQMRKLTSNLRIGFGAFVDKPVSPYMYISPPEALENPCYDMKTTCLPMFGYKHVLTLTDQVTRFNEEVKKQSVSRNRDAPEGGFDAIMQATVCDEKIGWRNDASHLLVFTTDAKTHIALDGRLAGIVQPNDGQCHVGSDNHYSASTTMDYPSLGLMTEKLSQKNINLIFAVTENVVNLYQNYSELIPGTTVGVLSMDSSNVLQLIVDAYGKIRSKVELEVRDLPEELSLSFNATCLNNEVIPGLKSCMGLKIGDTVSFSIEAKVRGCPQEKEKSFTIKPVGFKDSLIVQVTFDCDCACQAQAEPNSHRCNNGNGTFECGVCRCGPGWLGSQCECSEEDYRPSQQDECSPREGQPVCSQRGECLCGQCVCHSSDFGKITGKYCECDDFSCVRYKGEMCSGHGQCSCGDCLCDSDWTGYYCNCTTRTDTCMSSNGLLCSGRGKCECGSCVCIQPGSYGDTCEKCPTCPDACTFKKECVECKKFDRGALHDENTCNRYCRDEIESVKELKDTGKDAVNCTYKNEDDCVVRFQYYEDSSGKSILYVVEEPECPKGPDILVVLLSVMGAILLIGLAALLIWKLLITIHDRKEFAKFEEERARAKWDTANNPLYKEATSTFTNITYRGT
human integrin αvβ3, sequence (P06756 31-889): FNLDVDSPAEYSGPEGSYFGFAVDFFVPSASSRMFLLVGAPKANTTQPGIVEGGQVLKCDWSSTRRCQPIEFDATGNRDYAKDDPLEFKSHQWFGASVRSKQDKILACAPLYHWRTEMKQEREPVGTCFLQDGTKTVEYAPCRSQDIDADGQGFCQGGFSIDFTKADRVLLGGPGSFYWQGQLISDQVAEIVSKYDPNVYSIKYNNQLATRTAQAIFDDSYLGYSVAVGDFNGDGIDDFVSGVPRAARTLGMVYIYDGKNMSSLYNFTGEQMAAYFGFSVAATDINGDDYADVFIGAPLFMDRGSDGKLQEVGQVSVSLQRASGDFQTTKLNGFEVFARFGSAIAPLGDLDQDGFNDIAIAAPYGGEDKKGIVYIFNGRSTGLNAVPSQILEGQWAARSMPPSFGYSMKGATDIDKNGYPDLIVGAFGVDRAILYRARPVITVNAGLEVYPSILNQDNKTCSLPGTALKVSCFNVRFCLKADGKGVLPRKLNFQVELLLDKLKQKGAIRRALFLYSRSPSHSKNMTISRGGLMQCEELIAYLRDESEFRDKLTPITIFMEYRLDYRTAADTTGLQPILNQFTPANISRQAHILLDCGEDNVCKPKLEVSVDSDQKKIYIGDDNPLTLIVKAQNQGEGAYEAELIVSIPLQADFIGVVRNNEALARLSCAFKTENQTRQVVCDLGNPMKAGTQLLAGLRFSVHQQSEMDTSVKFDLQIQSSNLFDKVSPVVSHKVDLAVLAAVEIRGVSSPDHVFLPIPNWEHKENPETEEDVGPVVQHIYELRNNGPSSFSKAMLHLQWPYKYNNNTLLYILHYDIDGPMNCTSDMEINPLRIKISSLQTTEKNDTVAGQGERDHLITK
purified murine αvβ3 integrin, sequence (P43406 31-885): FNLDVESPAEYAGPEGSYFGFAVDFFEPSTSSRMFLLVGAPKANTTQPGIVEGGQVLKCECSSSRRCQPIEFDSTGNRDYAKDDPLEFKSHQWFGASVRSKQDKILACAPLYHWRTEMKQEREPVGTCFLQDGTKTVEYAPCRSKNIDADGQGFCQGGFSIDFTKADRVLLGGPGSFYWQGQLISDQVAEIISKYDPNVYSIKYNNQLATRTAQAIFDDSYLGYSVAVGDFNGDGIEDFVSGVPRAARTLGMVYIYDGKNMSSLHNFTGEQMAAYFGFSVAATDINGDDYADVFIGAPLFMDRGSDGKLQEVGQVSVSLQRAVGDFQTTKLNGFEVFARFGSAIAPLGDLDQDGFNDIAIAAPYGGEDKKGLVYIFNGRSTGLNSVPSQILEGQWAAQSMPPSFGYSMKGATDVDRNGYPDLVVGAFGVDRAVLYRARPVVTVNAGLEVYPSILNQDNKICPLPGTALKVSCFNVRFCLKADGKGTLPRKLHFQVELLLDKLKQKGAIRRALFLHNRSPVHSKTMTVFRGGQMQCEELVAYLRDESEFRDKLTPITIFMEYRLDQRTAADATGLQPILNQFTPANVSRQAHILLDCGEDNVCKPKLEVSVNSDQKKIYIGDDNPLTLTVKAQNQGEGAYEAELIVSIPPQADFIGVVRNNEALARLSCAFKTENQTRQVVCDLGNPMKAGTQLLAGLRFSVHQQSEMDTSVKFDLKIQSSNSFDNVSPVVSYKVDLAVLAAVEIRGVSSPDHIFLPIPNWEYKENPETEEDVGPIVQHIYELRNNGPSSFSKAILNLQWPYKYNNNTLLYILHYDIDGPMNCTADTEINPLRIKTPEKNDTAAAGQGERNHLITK
purified murine αvβ3 integrin, sequence (P43406 887-1044): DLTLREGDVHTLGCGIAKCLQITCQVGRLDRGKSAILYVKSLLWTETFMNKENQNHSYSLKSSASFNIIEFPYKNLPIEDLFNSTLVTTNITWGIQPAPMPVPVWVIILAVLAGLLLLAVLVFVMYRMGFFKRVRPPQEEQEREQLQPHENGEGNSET
purified murine αvβ3 integrin, sequence (O54890 26-787): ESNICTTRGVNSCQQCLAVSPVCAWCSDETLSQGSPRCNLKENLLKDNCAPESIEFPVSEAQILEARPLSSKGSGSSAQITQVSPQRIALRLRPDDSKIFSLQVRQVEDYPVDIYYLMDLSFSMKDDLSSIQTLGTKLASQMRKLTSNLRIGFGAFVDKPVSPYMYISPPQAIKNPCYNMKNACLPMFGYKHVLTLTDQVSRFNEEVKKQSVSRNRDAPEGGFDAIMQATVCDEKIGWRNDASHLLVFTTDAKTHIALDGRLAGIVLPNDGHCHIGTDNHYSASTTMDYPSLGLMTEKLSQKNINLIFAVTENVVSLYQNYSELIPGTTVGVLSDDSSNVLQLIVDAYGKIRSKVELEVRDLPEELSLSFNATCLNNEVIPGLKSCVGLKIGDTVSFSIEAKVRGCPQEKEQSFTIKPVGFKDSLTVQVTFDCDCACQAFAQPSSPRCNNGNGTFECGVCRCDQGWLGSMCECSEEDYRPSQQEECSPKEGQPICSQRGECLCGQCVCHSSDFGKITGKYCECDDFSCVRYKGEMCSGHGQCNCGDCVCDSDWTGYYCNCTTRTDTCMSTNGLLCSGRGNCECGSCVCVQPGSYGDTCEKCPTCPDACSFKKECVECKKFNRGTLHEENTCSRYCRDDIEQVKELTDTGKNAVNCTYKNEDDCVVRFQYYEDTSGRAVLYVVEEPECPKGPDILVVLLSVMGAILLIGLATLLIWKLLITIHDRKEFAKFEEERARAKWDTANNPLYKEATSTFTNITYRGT
purified human αvβ3 integrin, sequence (P05106 27-788): as the sequence (P05106 27-788) above
purified human αvβ3 integrin, sequence (P06756 31-889): as the sequence (P06756 31-889) above
purified human αvβ3 integrin, sequence (P06756 891-1048): as the sequence (P06756 891-1048) above

O=P1(N(CCCl)CCCl)NCCCO1 (stereo not drawn) [Cyclophosphamide, cyclophosphamide, reference compound]
reduction of tumor colony number vs vehicle (murine B16F10 melanoma; 300 mg/kg, i.p., q.d.): 99%

COc1ccc([C@H](CC(=O)O)N2CCN(CCCc3ccc4c(n3)NCCC4)C2=O)cn1 [MK-0429, 3(S)-(6-methoxypyridin-3-yl)-3-[2-oxo-3-[3-(5,6,7,8-tetrahydro-[1,8]-naphthyridin-2-yl)propyl]imidazolidin-1-yl] propionic acid]
Kd [1]: 0.33 ± 0.04 nM
Kd [2]: 0.56 ± 0.07 nM
Kd [3]: 1.23 ± 0.11 nM
IC50 (human integrin αvβ3): 0.58 ± 0.3 nM
fold less potent in blocking adhesion of HeK293-αvβ5 to vitronectin (human integrin αvβ5): ~ 100 fold
fold less active in blocking adhesion mediated by αIIbβ3 to fibrinogen (human integrin αIIbβ3): > 1,000 fold
fold less active in blocking adhesion mediated by α5β1 to fibronectin (human integrin α5β1): > 1,000 fold
effect on body weight [4]: no significant weight loss
reduction of tumor colony number vs vehicle (murine B16F10 melanoma; 100 mg/kg, p.o., b.i.d.): 64%
total tumor colony number on lung surface (murine B16F10 melanoma; 100 mg/kg, p.o., b.i.d.): 33±6
total tumor area in lung sections (H&E) (murine B16F10 melanoma; 300 mg/kg, b.i.d., Veh 11.1±0.4, n=5/group): 5.0±0.7 mm^2
reduction of tumor colony number vs vehicle (murine B16F10 melanoma; 300 mg/kg, p.o., b.i.d.): 57%
total tumor colony number on lung surface (murine B16F10 melanoma; 300 mg/kg, p.o., b.i.d.): 39±9
reduction of melanoma colonies in all lung regions (murine B16F10 melanoma; 100 and 300 mg/kg, p.o., b.i.d., five lung regions): 53–68%
reduction of visible metastatic colonies counted on the ex vivo lung surface ([5]; 300 mg/kg twice daily for two weeks, p<0.05 vs. Veh): 32%
decrease of metastasis in the lungs, ex vivo bioluminescence, vs vehicle ([5]; 300 mg/kg, p.o., b.i.d.): ~ 40%
ex vivo lung tumor burden (bioluminescence) ([5]; 300 mg/kg, p.o., b.i.d., Veh 118.1±27.1, not statistically significant): 69.9±5.9 ×10^5 photons/sec
reduction of melanoma burden in the ventral lung (bioluminescence) vs vehicle ([5]; 300 mg/kg, p.o., b.i.d., day 8): 38%
reduction of tumor metastases in the dorsal lung (bioluminescence) vs vehicle ([5]; 300 mg/kg, p.o., b.i.d., day 8): 15%
reduction of melanoma burden in the ventral lung (bioluminescence) vs vehicle [5, 14]: 37%
reduction of tumor metastases in the dorsal lung (bioluminescence) vs vehicle [5, 14]: 54%
reduction of tumor metastases in the dorsal lung (bioluminescence) vs vehicle ([5]; 300 mg/kg, p.o., b.i.d., day 15, p=0.0561 vs. Veh): 38%
IC50 [6]: 12.2 ± 4.5 nM
bone mass [7]: increases bone mass
bone turnover [7]: significantly reduces bone turnover
bone mass [8]: increases bone mass
bone turnover [8]: significantly reduces bone turnover
bone mineral density at the spine and hip compared to placebo ([9]; 100 or 400 mg once daily, or 200 mg twice daily for 12 months): significant increase
tolerability ([9]; postmenopausal women with osteoporosis): well tolerated and without serious adverse events
bone resorption marker urinary N-telopeptide ([10]; 200 and 1,600 mg orally, twice daily for four weeks): significantly decreased
tolerability ([10]; up to 1,600 mg twice daily for four weeks): well tolerated at this high dose; also recorded: well tolerated and without serious adverse events

Cilengitide [reference compound]
half-life [11]: 2 to 4 h
clinical efficacy as single-agent therapy for advanced melanoma (metastatic melanoma [12]): minimal clinical efficacy

B1: etaracizumab: monoclonal antibody against αvβ3 (antibody, chains of the INN, looked up, V domains shown)
VH: QVQLVESGGGVVQPGRSLRLSCAASGFTFSSYDMSWVRQAPGKGLEWVAKVSSGGGSTYYLDTVQGRFTISRDNSKNTLYLQMNSLRAEDTAVYYCARHLHGSFASWGQGTTVTVSS
VL: EIVLTQSPATLSLSPGERATLSCQASQSISNFLHWYQQRPGQAPRLLIRYRSQSISGIPARFSGSGSGTDFTLTISSLEPEDFAVYYCQQSGSWPLTFGGGTKVEIK
half-life [11]: a few days
median survival rate, alone vs in combination with dacarbazine (metastatic melanoma [13]): not different
